In ChEMBL document CHEMBL3758106, “Antitumor Activity of Americanin A Isolated from the Seeds of Phytolacca americana by Regulating the ATM/ATR Signaling Pathway and the Skp2-p27 Axis in Human Colon Cancer Cells” (J Nat Prod, 2015):
Calls of active or inactive are those of the source. The calls are words filed in the database; no cut-off is given here.

Columns and labels:
[1] = Decrease in Skp2 expression in human HCT116 cells at 7.5 to 30 uM after 24 hrs by western blot analysis; type: functional, cell-based; details: HCT-116
Outline: (§1)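 HCT116 cells exposed 24 h in complete medium; lysed in RIPA buffer (pH 8.0), protein by BCA, equal loads run on 8–13% SDS-PAGE, PVDF transfer, blocked in 5% BSA/TBST, primary antibodies overnight at 4 °C, HRP secondaries 2 h RT, ECL detection; β-actin as loading control.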

HCT-116 [2] = test: Induction of apoptosis in human HCT116 cells assessed as cleaved PARP level at 30 uM up to 24 hrs by Western blot analysis; type: functional, cell-based
HCT-116 [3] = test: Induction of morphological change in human HCT116 cells assessed as appearance of rounded cells at 30 uM after 24 to 48 hrs by phase contrast microscopic analysis; type: functional, cell-based
Outline: (§2)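 HCT116 cells incubated with compound for 24 h, then viewed and photographed under phase-contrast microscopy; also examined at 48 h.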

HCT-116 [4] = test: Induction of cell cycle arrest in human HCT116 cells assessed as accumulation at G0/G1 phase at 7.5 uM after 24 hrs by propidium iodide staining-based flow cytometric analysis in presence of RNase A (reference value: 64.6%); type: functional
[5] = molecular target: Cyclin-dependent kinase inhibitor 1B/S-phase kinase-associated protein 2 (Homo sapiens) (UniProt Q13309+P46527); test: Inhibition of Skp2/p27 protein interaction in human HCT116 cells after 24 hrs by immunoprecipitation assay; type: cell-based; details: HCT-116
Cyclin-dependent kinase inhibitor 1B/S-phase kinase-associated protein 2 (Homo sapiens), sequence (P46527 whole entry, looked up): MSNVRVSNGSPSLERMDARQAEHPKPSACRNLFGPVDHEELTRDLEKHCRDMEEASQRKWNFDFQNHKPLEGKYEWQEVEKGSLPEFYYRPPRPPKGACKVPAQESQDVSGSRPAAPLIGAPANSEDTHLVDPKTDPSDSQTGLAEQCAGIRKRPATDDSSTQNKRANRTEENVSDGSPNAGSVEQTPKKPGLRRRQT
Cyclin-dependent kinase inhibitor 1B/S-phase kinase-associated protein 2 (Homo sapiens), sequence (Q13309 whole entry, looked up): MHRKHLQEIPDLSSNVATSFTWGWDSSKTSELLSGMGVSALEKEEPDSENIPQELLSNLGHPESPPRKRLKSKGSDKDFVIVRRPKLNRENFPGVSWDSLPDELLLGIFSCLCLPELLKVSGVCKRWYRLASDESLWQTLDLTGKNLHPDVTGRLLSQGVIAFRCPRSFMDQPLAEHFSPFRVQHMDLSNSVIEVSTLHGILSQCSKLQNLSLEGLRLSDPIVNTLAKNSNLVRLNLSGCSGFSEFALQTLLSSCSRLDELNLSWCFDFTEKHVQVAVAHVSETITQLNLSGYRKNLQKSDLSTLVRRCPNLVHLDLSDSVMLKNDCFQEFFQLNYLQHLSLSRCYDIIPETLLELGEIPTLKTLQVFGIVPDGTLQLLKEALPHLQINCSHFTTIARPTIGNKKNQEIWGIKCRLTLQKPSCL
Outline: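 Protein measured by Bradford. Equal protein incubated with Protein G sepharose and the capture antibody (anti-p53, anti-Cul-1 or anti-Skp2) overnight at 4 °C. Bead eluates boiled in Laemmli/2-mercaptoethanol and analysed by Western blot.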

HCT-116 [6] = test: Induction of morphological change in human HCT116 cells assessed as loss of contact with adjacent cells at 30 uM after 24 to 48 hrs by phase contrast microscopic analysis; type: functional, cell-based; outline: as §2
A549 = test: Antiproliferative activity against human A549 cells after 24 to 72 hrs by SRB assay; type: functional, cell-based
Outline: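 Cells grown in 96-well plates (RPMI 1640; MRC-5 in MEM, 10% FBS, antibiotics) with compound […]; fixed in 10% TCA 30 min at 4 °C, stained 0.4% SRB in 1% acetic acid 1 h, dye dissolved in 10 mM Tris pH 10.0, A515 read; viability as % of solvent control, IC50 by nonlinear regression; mean of three independent experiments.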

HCT-116 [7] = test: Induction of apoptosis in human HCT116 cells assessed as decrease in Bcl2 expression at 7.5 to 30 uM after 48 hrs by Western blot analysis; type: functional, cell-based
Outline: (§3)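 HCT116 cells exposed 48 h; Western blot of RIPA lysates (BCA quantification, SDS-PAGE, PVDF, overnight primary antibodies at 4 °C, HRP secondary, ECL).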

HCT-116 [8] = test: Induction of apoptosis in human HCT116 cells assessed as decrease in Bcl-xL expression at 7.5 to 30 uM after 48 hrs by Western blot analysis; type: functional, cell-based; outline: as §3
[9] = Downregulation of cdc2 expression in human HCT116 cells at 7.5 to 30 uM after 24 hrs by Western blot analysis; type: functional, cell-based; details: HCT-116; outline: as §1
[10] = Antiproliferative activity against human HCT116 cells assessed as cell viability after 48 hrs by SRB assay; type: functional, cell-based; details: HCT-116, 48 h
Outline: (§4)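 HCT116 cells in 96-well plates exposed 24, 48 or 72 h; TCA fixation, 0.4% SRB staining, dye solubilised in 10 mM Tris pH 10.0, absorbance at 515 nm; viability relative to solvent-treated control.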

HCT-116 [11] = test: Induction of apoptosis in human HCT116 cells assessed as early apoptotic cells at 30 uM after 48 hrs by annexin V-FITC/propidium iodide staining-based flow cytometric analysis (reference value: 1.6%); type: functional
[12] = Upregulation of p53 expression in human HCT116 cells at 7.5 to 30 uM after 24 hrs by Western blot analysis; type: functional, cell-based; details: HCT-116
HCT-116 [13] = test: Induction of apoptosis in human HCT116 cells assessed as cleaved caspase 3 level at 30 uM up to 24 hrs by Western blot analysis in presence of NAC; type: functional, cell-based
HCT-116 [14] = test: Induction of apoptosis in human HCT116 cells assessed as cleaved caspase 3 level at 30 uM up to 24 hrs by Western blot analysis; type: functional, cell-based
HCT-116 [15] = test: Induction of cell cycle arrest in human HCT116 cells assessed as accumulation at G0/G1 phase at 30 uM after 48 hrs by propidium iodide staining-based flow cytometric analysis in presence of RNase A (reference value: 54.3%); type: functional
[16] = Antiproliferative activity against human HCT116 cells assessed as cell viability after 24 hrs by SRB assay; type: functional, cell-based; details: HCT-116, 24 h; outline: as §4
HCT-116 [17] = test: Induction of apoptosis in human HCT116 cells assessed as increase in Bim expression after 48 hrs by Western blot analysis; type: functional, cell-based
Outline: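 Cells treated for 48 h and lysed in RIPA buffer (pH 8.0). Total protein was measured by BCA, and equal protein was resolved on 8−13% SDS-PAGE and moved to PVDF. Membranes were blocked in 5% BSA/TBST and given primary antibody overnight at 4 °C, then an HRP secondary for 2 h at RT. Detection by enhanced chemiluminescence.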

[18] = Upregulation of MDM2 expression in human HCT116 cells at 7.5 to 30 uM after 24 hrs by Western blot analysis; type: functional, cell-based; details: HCT-116
HCT-116 [19] = test: Induction of apoptosis in human HCT116 cells assessed as late apoptotic cells at 15 uM after 48 hrs by annexin V-FITC/propidium iodide staining-based flow cytometric analysis (reference value: 5.2%); type: functional
HCT-116 [20] = test: Induction of cell cycle arrest in human HCT116 cells assessed as accumulation at S phase at 30 uM after 24 hrs by propidium iodide staining-based flow cytometric analysis in presence of RNase A (reference value: 13.4%); type: functional
HCT-116 [21] = test: Induction of apoptosis in human HCT116 cells assessed as early apoptotic cells at 7.5 uM after 48 hrs by annexin V-FITC/propidium iodide staining-based flow cytometric analysis (reference value: 1.6%); type: functional
[22] = molecular target: Tumour suppressor p53/oncoprotein Mdm2 (Homo sapiens) (UniProt P04637+Q00987); test: Inhibition of MDM2/P53 protein interaction in human HCT116 cells assessed as stabilization of p53 at 7.5 to 30 uM after 24 hrs by western blot analysis; type: cell-based; details: HCT-116
Tumour suppressor p53/oncoprotein Mdm2 (Homo sapiens), sequence (P04637 whole entry, looked up): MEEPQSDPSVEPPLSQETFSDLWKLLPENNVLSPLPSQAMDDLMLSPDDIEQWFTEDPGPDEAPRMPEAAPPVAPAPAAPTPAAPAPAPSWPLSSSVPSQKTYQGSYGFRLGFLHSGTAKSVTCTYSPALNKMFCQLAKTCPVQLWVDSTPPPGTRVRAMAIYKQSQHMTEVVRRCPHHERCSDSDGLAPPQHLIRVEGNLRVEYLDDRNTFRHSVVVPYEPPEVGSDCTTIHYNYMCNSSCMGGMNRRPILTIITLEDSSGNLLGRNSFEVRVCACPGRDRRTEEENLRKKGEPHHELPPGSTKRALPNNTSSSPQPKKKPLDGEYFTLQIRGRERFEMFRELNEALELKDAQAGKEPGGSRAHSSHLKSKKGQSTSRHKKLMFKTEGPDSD
Tumour suppressor p53/oncoprotein Mdm2 (Homo sapiens), sequence (Q00987 whole entry, looked up): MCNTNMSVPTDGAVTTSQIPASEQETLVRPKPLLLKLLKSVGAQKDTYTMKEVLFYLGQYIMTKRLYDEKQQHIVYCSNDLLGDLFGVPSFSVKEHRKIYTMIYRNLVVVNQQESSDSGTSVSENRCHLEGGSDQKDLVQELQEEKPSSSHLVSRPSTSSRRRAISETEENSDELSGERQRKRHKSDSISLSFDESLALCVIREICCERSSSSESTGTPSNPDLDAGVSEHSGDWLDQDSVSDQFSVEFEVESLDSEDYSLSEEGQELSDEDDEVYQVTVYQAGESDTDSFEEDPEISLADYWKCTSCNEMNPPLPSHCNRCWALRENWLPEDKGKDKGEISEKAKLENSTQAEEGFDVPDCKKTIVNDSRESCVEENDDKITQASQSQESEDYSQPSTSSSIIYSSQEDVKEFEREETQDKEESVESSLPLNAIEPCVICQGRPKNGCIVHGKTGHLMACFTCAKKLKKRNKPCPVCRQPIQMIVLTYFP

HCT-116 [23] = test: Induction of cell cycle arrest in human HCT116 cells assessed as accumulation at S phase at 7.5 uM after 24 hrs by propidium iodide staining-based flow cytometric analysis in presence of RNase A (reference value: 13.4%); type: functional
HCT-116 [24] = test: Induction of cell cycle arrest in human HCT116 cells assessed as accumulation at S phase at 30 uM after 48 hrs by propidium iodide staining-based flow cytometric analysis in presence of RNase A (reference value: 16.2%); type: functional
HCT-116 [25] = test: Increase in p27 expression in human HCT116 cells after 24 hrs by western blot analysis; type: functional, cell-based; outline: as §1

## O=C/C=C/c1ccc2c(c1)O[C@@H](CO)[C@H](c1ccc(O)c(O)c1)O2 [AMERICANIN A]
[1]
  Activity: Active
HCT-116 [2]
  Activity: Active
HCT-116 [3]
  Activity: Active
HCT-116 [4]
  Activity: 55.4%
[5]
  inhibition: inactive
HCT-116 [6]
  Activity: Active
A549
  IC50: 39.1 µM
HCT-116 [7]
  Activity: Active
HCT-116 [8]
  Activity: Active
[9]
  Activity: Active
[10]
  IC50: 9.6 µM
HCT-116 [11]
  Activity: 32.8%
[12]
  Activity: Active
HCT-116 [13]
  Activity: inactive
HCT-116 [14]
  Activity: Active
HCT-116 [15]
  Activity: 16.4%
[16]
  IC50: 24.1 µM
HCT-116 [17]
  Activity: Dose-dependent effect
[18]
  Activity: Active
HCT-116 [19]
  Activity: 11.1%
HCT-116 [20]
  Activity: 18.4%
HCT-116 [21]
  Activity: 3%
[22]
  inhibition: Active
HCT-116 [23]
  Activity: 15.6%
HCT-116 [24]
  Activity: 8.4%
HCT-116 [25]
  Activity: Dose-dependent effect
